Reference: ChEMBL document CHEMBL1782009, “Synthesis and characterization of new types of halogenated and alkylated imidazolidineiminothiones and a comparative study of their antitumor, antibacterial, and antifungal activities” (Eur J Med Chem, 2011)

Assays:
Assay type in all cases: functional
[1] = Antitumor activity against mouse EAC cells assessed as inhibition of cell viability at 100 ug/ml by Trypan blue assay; conditions: Ehrlich
Procedure, shortened: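 EAC cells were taken by needle aspiration of ascitic fluid from preinoculated mice and diluted 1:10 in saline. Then 0.1 mL of cell suspension, 0.8 mL RPMI 1640 and 0.1 mL compound were incubated 2 h at 37 °C. Dead cells were counted by trypan blue exclusion, and % non-viable = non-viable/total cells × 100.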

[2] = tested on: Escherichia coli; assay: Antibacterial activity against Escherichia coli NCTC 10416 at 5 mg/ml after 24 hrs by agar disc diffusion method; conditions: NCTC 10416, 24 h, read-out: DIZ
Procedure, shortened: (§1)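 Agar well-diffusion using 1 cm wells, each loaded with 100 of compound solution (5 mg/mL in DMF). Bacteria were maintained on nutrient agar and plated as a standard suspension. Plates were incubated 24 h at 35 °C, and inhibition zone diameters were measured.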

[3] = tested on: Micrococcus luteus; assay: Antibacterial activity against Sarcina lutea ATCC 934 at 5 mg/ml after 24 hrs by agar disc diffusion method; conditions: ATCC 934, 24 h, read-out: DIZ; procedure, shortened: as §1
[4] = tested on: Bacillus subtilis; assay: Antibacterial activity against Bacillus subtilis NCTC 1040 at 5 mg/ml after 24 hrs by agar disc diffusion method; conditions: NCTC 1040, 24 h, read-out: DIZ; procedure, shortened: as §1
[5] = tested on: Staphylococcus aureus; assay: Antibacterial activity against Staphylococcus aureus NCTC 7447 at 5 mg/ml after 24 hrs by agar disc diffusion method; conditions: NCTC 7447, 24 h, read-out: DIZ; procedure, shortened: as §1
[6] = tested on: Candida albicans; assay: Antifungal activity against Candida albicans IMRU 3669 at 5 mg/ml by agar disc diffusion method; conditions: read-out: DIZ
[7] = tested on: Aspergillus flavus; assay: Antifungal activity against Aspergillus flavus at 5 mg/ml by agar disc diffusion method; conditions: read-out: DIZ

Row | SMILES | inhibition at 100 µg/mL [1] | zone of inhibition at 5000 µg/mL [2] | zone of inhibition at 5000 µg/mL [3] | zone of inhibition at 5000 µg/mL [4] | zone of inhibition at 5000 µg/mL [5] | zone of inhibition at 5000 µg/mL [6] | zone of inhibition at 5000 µg/mL [7]
1 | Cc1ccc(N2C(=N)C(=S)N(c3ccccc3)C2=O)cc1 | 10% | 20 mm | 18 mm | 21 mm | 21.5 mm | 22 mm | 15 mm
2 | CSc1ccc(N2C(=N)C(=S)N(c3ccccc3)C2=O)cc1 | 1% | 25.5 mm | 25 mm | 23.5 mm | 24 mm | 24 mm | 18 mm
3 | COc1ccc(N2C(=N)C(=S)N(c3ccccc3)C2=O)cc1 | 50% | 25 mm | 25 mm | 19 mm | 18 mm | 21 mm | 18 mm
4 | CSc1ccc(N2C(=N)C(=S)N(c3ccc(Cl)cc3)C2=O)cc1 | 20% | 15.5 mm | 15 mm | 16.5 mm | 16 mm | 16.5 mm | 15 mm
5 | COc1ccc(N2C(=N)C(=S)N(c3ccc(Cl)cc3)C2=O)cc1 | 0.5% | 23.5 mm | 22 mm | 20 mm | 19.5 mm | 22 mm | 17.5 mm
6 | Cc1ccc(N2C(=N)C(=S)N(c3ccc(Cl)cc3)C2=O)cc1 | 10% | 17 mm | 21 mm | 16 mm | 12 mm | 12 mm | 14 mm
7 | CSc1ccc(N2C(=N)C(=S)N(c3ccc(Br)cc3)C2=O)cc1 | 40% | 15.5 mm | 15 mm | 19.5 mm | 19 mm | 16 mm | 15 mm
8 | COc1ccc(N2C(=N)C(=S)N(c3ccc(Br)cc3)C2=O)cc1 | 10% | 16 mm | 19 mm | 18 mm | 13 mm | 12 mm | 18 mm
9 | Cc1ccc(N2C(=N)C(=S)N(c3ccc(Br)cc3)C2=O)cc1 | 20% | 16.5 mm | 14 mm | 18 mm | 18 mm | 14 mm | 15 mm
10 | N=C1C(=S)N(c2ccc(Br)cc2)C(=O)N1Cc1ccccc1 | 45% | 18.5 mm | 18 mm | 17 mm | 15.5 mm | 17 mm | 15 mm
11 | CSc1ccc(N2C(=N)C(=S)N(c3ccc(I)cc3)C2=O)cc1 | 10% | 14.5 mm | 14 mm | 16 mm | 16.5 mm | 16.5 mm | 15 mm
12 | COc1ccc(N2C(=N)C(=S)N(c3ccc(I)cc3)C2=O)cc1 | 20% | 19 mm | 18 mm | 19.5 mm | 18.5 mm | 23 mm | 18 mm
13 | Cc1ccc(N2C(=N)C(=S)N(c3ccc(I)cc3)C2=O)cc1 | 40% | 14 mm | 13 mm | 16.5 mm | 17 mm | 17 mm | 14 mm
14 | N=C1C(=S)N(c2ccc(I)cc2)C(=O)N1Cc1ccccc1 | 30% | 14 mm | 12 mm | 15 mm | 15 mm | 13 mm | 15 mm
